Results from ChEMBL document CHEMBL4316593 (Eur J Med Chem, 2019).

Experiment: Inhibition of RTK/PI3K/AKT/mTOR signaling in human U87 cells assessed as down regulation of GPATCH11 gene expression at cytotoxic IC50 measured after 48 hrs relative to control
Format: cell-based
Conditions: U-87MG ATCC
In short: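 U87 cells grown in MEM with 10% FBS at 37°C, 5% CO2. Cells exposed to IC50 of test compound for 48 hrs, alongside untreated and cisplatin controls, each condition in triplicate. RNA isolated and profiled; differential expression called with DESeq2 (q-value < 0.05, fold change > 1.5), fold change versus untreated.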

CC(=O)C(=NNc1ccccc1C#N)C(C)=O
log2FC: -1.69
